≈ marks a conversion by molar mass, not a printed value. Calls of active or inactive are those of the source. No cut-off for these calls is given here.
Legend:
[1] = system: Pseudomonas aeruginosa; experiment: Induction of cell permeabilization in Pseudomonas aeruginosa assessed as propidium iodide uptake at 4 uM after 10 mins; type: functional, organism-based
[2] = system: Staphylococcus aureus; experiment: Antimicrobial activity against Staphylococcus aureus 6271 assessed as reduction in bacterial growth after 20 hrs by broth microdilution assay; conditions: Staphylococcus aureus, 6271, 20 h
[3] = system: Pseudomonas aeruginosa; experiment: Antimicrobial activity against Pseudomonas aeruginosa clinical isolates assessed as reduction in bacterial growth after 20 hrs by […]; type: functional
Method in brief: (§1)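 Broth microdilution in LB (YPG for C. albicans) with 2-fold serial dilutions, final 0.1–100 μM. Mid-log cells grown 3–5 h at 37 °C were added at about 5 × 10^5 cfu/mL, then incubated 20 h at 37 °C with shaking. A540 was read every 15 min to build growth curves. Medium with cells served as growth control; at least three runs in duplicate.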

[4] = system: Escherichia coli; experiment: Antimicrobial activity against Escherichia coli assessed as reduction in bacterial growth after 20 hrs by […]; type: functional; method in brief: as §1
[5] = system: Staphylococcus aureus; experiment: Antimicrobial activity against Staphylococcus aureus clinical isolates from university hospital in Motol assessed as reduction in bacterial growth after 20 hrs by drop diffusion test; type: functional
[6] = system: Pseudomonas aeruginosa; experiment: Antimicrobial activity against Pseudomonas aeruginosa 5482 assessed as reduction in bacterial growth after 20 hrs […]; type: functional; conditions: Pseudomonas aeruginosa, 5482, 20 h; method in brief: as §1
[7] = system: Pseudomonas aeruginosa; experiment: Bactericidal activity against Pseudomonas aeruginosa assessed as induction of bacteria killing at 20 uM after 4 hrs by time kill assay; type: functional, organism-based
Method in brief: (§2)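 P. aeruginosa grown at 37 °C with shaking to mid-log phase, then diluted in fresh LB to about 5 × 10^5 cfu/mL. This inoculum was mixed 1:1 with LB containing the agent and shaken at 37 °C for 4 h. Samples were taken at 0–240 min, serially diluted in 0.9% NaCl and plated on LB agar overnight at 37 °C; viable counts are given as cfu/mL. LB-only growth control; means of four independent runs, SEM.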

[8] = system: Staphylococcus epidermidis; experiment: Antimicrobial activity against Staphylococcus epidermidis assessed as reduction in bacterial growth after 20 hrs by broth microdilution assay
[9] = system: Staphylococcus aureus; experiment: Antimicrobial activity against Staphylococcus aureus clinical isolates from Liberec regional hospital assessed as reduction in bacterial growth after 20 hrs by broth microdilution assay
[10] = system: Pseudomonas aeruginosa; experiment: Bactericidal activity against Pseudomonas aeruginosa assessed as reduction in bacterial count at 20 uM after 4 hrs by time kill assay; type: functional
Method in brief: (§3)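 P. aeruginosa inoculum about 5 × 10^5 cfu/mL in LB mixed 1:1 with LB alone or LB containing test agent at final 8, 24, 80 or 20 μM. Incubation was at 37 °C with shaking for 4 h. Aliquots taken at 0–240 min were serially diluted in 0.9% NaCl and plated on LB agar overnight at 37 °C. Viable cfu/mL were counted; means of four independent measurements.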

[11] = system: Pseudomonas aeruginosa; experiment: Bacteriostatic activity against Pseudomonas aeruginosa assessed as induction of bacteria killing at 80 uM after 60 mins by time kill assay; type: functional, organism-based; method in brief: as §2
[12] = system: Pseudomonas aeruginosa; experiment: Bacteriostatic activity against Pseudomonas aeruginosa assessed as induction of bacteria killing at 80 uM after 3 hrs by time kill assay; type: functional, organism-based; method in brief: as §2
[13] = Hemolytic activity in human type RBC after 1 hr; type: ADME, cell-based, Erythrocyte; conditions: red blood cells (erythrocytes), read-out: LC50
Method in brief: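 Peptides at 2.5–400 μM were incubated with a 4% suspension of human erythrocytes in physiological solution for 1 h at 37 °C, then centrifuged at 250g for 5 min; supernatant A540 was read. Saline-treated cells gave 0% lysis and 0.2% Triton X-100 gave 100%. LC50 is the concentration lysing 50% of cells; duplicates in at least two independent experiments.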

[14] = system: Bacillus subtilis; experiment: Antimicrobial activity against Bacillus subtilis assessed as reduction in bacterial growth after 20 hrs by […]; type: functional; method in brief: as §1
[15] = system: Pseudomonas aeruginosa; experiment: Ratio of MIC for Pseudomonas aeruginosa to PC50 for induction of permeabilization in Pseudomonas aeruginosa; type: functional
Method in brief: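 PC50: washed 10^8 cfu/mL cells in PBS pH 7 with PI 10 μg/mL, peptide 0.31–80 μM, 90 min at 37 °C dark, fluorescence 544/620 nm as % of 4 μM octenidine, interpolated from log-concentration curve.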

[16] = system: Staphylococcus aureus; experiment: Antimicrobial activity against Staphylococcus aureus clinical isolates assessed as FIC index in presence of amoxicillin after 20 hrs by drop diffusion test; type: functional
[17] = system: Micrococcus luteus; experiment: Antimicrobial activity against Micrococcus luteus assessed as reduction in bacterial growth after 20 hrs by […]; type: functional; method in brief: as §1
[18] = system: Pseudomonas aeruginosa; experiment: Antimicrobial activity against Pseudomonas aeruginosa clinical isolates assessed as FIC index in presence of rifampicin after 20 hrs by drop diffusion test; type: functional
[19] = system: Pseudomonas aeruginosa; experiment: Antimicrobial activity against Pseudomonas aeruginosa clinical isolates assessed as FIC index in presence of tetracycline after 20 hrs by drop diffusion test; type: functional
[20] = system: Candida albicans; experiment: Antifungal activity against Candida albicans assessed as reduction in fungal growth after 20 hrs by […]; type: functional; method in brief: as §1
[21] = system: Staphylococcus aureus; experiment: Antimicrobial activity against Staphylococcus aureus clinical isolates from Liberec regional hospital assessed as reduction in bacterial growth after 20 hrs by […]; type: functional; method in brief: as §1
[22] = system: Pseudomonas aeruginosa; experiment: Antimicrobial activity against Pseudomonas aeruginosa assessed as induction of cell integrity break down at 30 uM after 60 mins by TEM analysis; type: functional, organism-based
Method in brief: (§4)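 P. aeruginosa at 10^8 cfu/mL was exposed to peptide at 30 or 150 μM for 60 min, with untreated cells as control. Cells were centrifuged, washed twice in 0.9% NaCl and adsorbed 5–10 min on Parlodion-carbon-coated copper grids. They were negatively stained 30–40 s with 0.25% phosphotungstic acid (pH 7.3) plus 0.01% BSA, air-dried and imaged by TEM.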

[23] = system: Pseudomonas aeruginosa; experiment: Bactericidal activity against Pseudomonas aeruginosa assessed as reduction in bacterial count at 24 uM after 60 mins by time kill assay; type: functional; method in brief: as §3
[24] = system: Pseudomonas aeruginosa; experiment: Induction of cell permeabilization in Pseudomonas aeruginosa assessed as propidium iodide uptake at 5 to 10 uM after 10 mins; type: functional, organism-based
Method in brief: (§5)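 Mid-log P. aeruginosa was washed twice and resuspended in PBS (pH 7) at 10^8 cfu/mL with propidium iodide at 10 μg/mL. Peptide was added by 2-fold serial dilution in PBS (0.625–20 μM), with PBS as blank and octenidine dihydrochloride (4 μM final) as positive control. Plates were kept at 37 °C in the dark for 120 min, reading fluorescence (ex 544/em 620 nm) every minute. Means of at least three measurements.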

[25] = system: Pseudomonas aeruginosa; experiment: Induction of cell permeabilization in Pseudomonas aeruginosa assessed as propidium iodide uptake 10 to 100 mins; type: functional, organism-based; method in brief: as §5
[26] = system: Pseudomonas aeruginosa; experiment: Antimicrobial activity against Pseudomonas aeruginosa assessed as flagella attachment level at 30 uM after 60 mins by negative staining based TEM analysis; type: functional, organism-based; method in brief: as §4
[27] = system: Pseudomonas aeruginosa; experiment: Antimicrobial activity against Pseudomonas aeruginosa assessed as cell damage at 150 uM after 60 mins by negative staining based TEM analysis; type: functional, organism-based; method in brief: as §4
[28] = system: Pseudomonas aeruginosa; experiment: Antimicrobial activity against Pseudomonas aeruginosa assessed as compact cell levels at 30 uM after 60 mins by negative staining based TEM analysis; type: functional; method in brief: as §4
[29] = system: Pseudomonas aeruginosa; experiment: Antimicrobial activity against Pseudomonas aeruginosa assessed as disruption of cell envelope at 30 uM after 60 mins by negative staining based TEM analysis; type: functional, organism-based; method in brief: as §4
[30] = system: Pseudomonas aeruginosa; experiment: Bactericidal activity against Pseudomonas aeruginosa assessed as reduction in bacterial count at 8 uM after 60 mins by time kill assay; type: functional
Method in brief: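 Time-kill: P. aeruginosa (final about 5 × 10^5 cfu/mL) in LB with peptide (8 μM) or medium control was incubated 4 h at 37 °C with shaking. Samples were taken at 0–240 min, serially diluted in 0.9% NaCl and plated on LB agar overnight at 37 °C. Viable counts are given as cfu/mL; means of four independent measurements.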

[31] = system: Pseudomonas aeruginosa; experiment: Antimicrobial activity against Pseudomonas aeruginosa assessed as detached cell envelope at 30 uM after 60 mins by negative staining based TEM analysis; type: functional, organism-based; method in brief: as §4
[32] = system: Pseudomonas aeruginosa; experiment: Antimicrobial activity against Pseudomonas aeruginosa assessed as flagella detachment at 150 uM after 60 mins by negative staining based TEM analysis; type: functional, organism-based; method in brief: as §4
[33] = system: Pseudomonas aeruginosa; experiment: Antimicrobial activity against Pseudomonas aeruginosa assessed as induction of inner bacterial content leakage at 30 uM after 60 mins by TEM analysis; type: functional, organism-based; method in brief: as §4
[34] = system: Pseudomonas aeruginosa; experiment: Antimicrobial activity against Pseudomonas aeruginosa assessed as cell envelope detachment at 150 uM after 60 mins by negative staining based TEM analysis; type: functional, organism-based; method in brief: as §4

Row | Molecule | MIC [2] [µM] | MIC [3] [µM] | MIC [4] [µM] | MIC [5] [µM] | MIC [6] [µM] | MIC [8] [µM] | MIC [9] [µM] | HC50 at 1 h [13] [µM] | MIC [14] [µM] | fractional inhibitory concentration index (FICI) [16] | MIC [17] [µM] | fractional inhibitory concentration index (FICI) [18] | fractional inhibitory concentration index (FICI) [19] | MIC [20] [µM] | MIC [21] [µM] | further results
1 | CCCCCCCCN=c1ccn(CCCCCCCCCCn2ccc(=NCCCCCCCC)cc2)cc1 | – | – | – | – | – | – | – | – | – | – | – | – | – | – | – | Activity [1]: Active
2 | CO[C@H]1/C=C/O[C@@]2(C)Oc3c(C)c(O)c4c(O)c(c(/C=N/N5CCN(C)CC5)c(O)c4c3C2=O)NC(=O)/C(C)=C\C=C\[C@H](C)[C@H](O)[C@@H](C)[C@@H](O)[C@@H](C)[C@H](OC(C)=O)[C@@H]1C [RIFAMPIN] | < 0.1 | 19 (≈ 15.6 µg/mL) | 10 (≈ 8.23 µg/mL) | < 0.1 | 27 (≈ 22.2 µg/mL) | < 0.1 | < 0.1 | – | – | – | – | – | – | – | – | Activity [7]: Active; fold change (FC) [10]: 3
3 | CN(C)[C@@H]1C(O)=C(C(N)=O)C(=O)[C@@]2(O)C(O)=C3C(=O)c4c(O)cccc4[C@@](C)(O)[C@H]3C[C@@H]12 [TETRACYCLINE] | 0.9 (≈ 0.4 µg/mL) | 70 (≈ 31.1 µg/mL) | 2.7 (≈ 1.2 µg/mL) | 2 (≈ 0.889 µg/mL) | 29 (≈ 12.9 µg/mL) | > 100 | 1.1 (≈ 0.489 µg/mL) | > 200 | – | – | – | – | – | – | – | Activity [11]: inactive; Activity [12]: Active
4 | H-GILSSLWKKLKKWIAK-NH2 | 2.5 | 24 | 2.5 | 2 | 13 | 1.6 | 1.8 | 57 | ≤ 7 | 0.58 | ≤ 3 | 0.29 | 0.42 | 13 | – | Ratio [15]: 19
5 | H-GIWSSLLKKLKKIIAK-NH2 | 20 | 21 | 1.6 | 5.3 | 6.3 | 1.5 | – | 165 | ≤ 7 | 0.4 | ≤ 3 | 0.27 | 0.35 | 16 | 4.6 | Ratio [15]: 30; Activity [22]: Dose-dependent effect; fold change (FC) [23]: 2; Activity [24]: Active; Activity [25]: Dose-dependent effect
6 | H-GILSSLWKKLKKIIAK-NH2 | 5.3 | 8.8 | 3.4 | 5 | 5.3 | 2 | – | 197 | ≤ 7 | 0.56 | ≤ 3 | 0.44 | 0.65 | 11 | 2 | –
7 | H-GIMSSLMKKLKKIIAK-NH2 | 32 | 7.4 | 9 | 23 | 5 | 1.9 | 7.6 | > 400 | ≤ 7 | 0.33 | ≤ 3 | 0.43 | 0.65 | 5.2 | – | Activity [22]: Active; Activity [26]: Active; Activity [27]: Active; Activity [28]: 60%; Activity [29]: Active; fold change (FC) [30]: 2; Activity [31]: Active; Activity [25]: Active; Activity [32]: Active; Activity [33]: Active; Activity [34]: Active
8 | H-GILKSLLKKLKKIIAK-NH2 | 17 | 8.9 | 10 | 10 | 5 | 2.2 | – | > 400 | ≤ 7 | 0.54 | ≤ 3 | 0.33 | 0.52 | 24 | 4.3 | –
